Assay results from ChEMBL document CHEMBL4229442, “Anti-acute myeloid leukemia activity of 2-chloro-3-alkyl-1,4-naphthoquinone derivatives through inducing mtDNA damage and GSH depletion” (Bioorg Med Chem, 2018).

Assays:
Assay type in all cases: functional
HL-60 [1] = assay: Cell cycle arrest in human HL60 cells assessed as accumulation at G2/M phase at 9 uM after 24 hrs by propidium iodide staining based flow cytometry (reference value: 7.2%)
HL-60 [2] = assay: Cell cycle arrest in human HL60 cells assessed as accumulation at G2/M phase at 3 uM after 24 hrs by propidium iodide staining based flow cytometry (reference value: 7.2%)
HL-60 [3] = assay: Cell cycle arrest in human HL60 cells assessed as increase in accumulation at G2/M phase after 24 hrs by propidium iodide staining based flow cytometry
HL-60 [4] = assay: Induction of apoptosis in human HL60 cells assessed as early apoptotic cells at 9 uM after 24 hrs by Annexin-V-FITC/propidium iodide staining based flow cytometry (reference value: 2.91%)
How it was run: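 5×10^5 HL-60 cells in 6-well plates, treated at 3, 6 or 9 µM for 24 or 48 h. Cells were stained with Annexin V-FITC/PI and read by flow cytometry. Early apoptotic cells were taken as Annexin+/PI− and late apoptotic or necrotic cells as Annexin+/PI+.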

HL-60 [5] = assay: Induction of oxidative stress in human HL60 cells assessed as reduction in GSH level at 9 uM measured after 24 hrs relative to control; parameters: scale not given: the % may be the effect or the level left
How it was run: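 1 × 10^6 HL-60 cells treated 12 or 24 h. GSH and GSSG measured with a commercial kit by DTNB […] to TNB, rate read at 412 nm; GSSG recycled to GSH by glutathione reductase with NADPH. Levels expressed as nM per mg protein; mean ± SE of three experiments.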

CCC1=C(Cl)C(=O)c2cc(OC)c(OC)c(OC)c2C1=O
Activity (HL-60 [1]): 12.24% | Activity (HL-60 [2]): 10.92% | Activity (HL-60 [3]): Dose-dependent effect | Activity (HL-60 [4]): 17.61% | Activity (HL-60 [5]): 20%
